The record followed here is ChEMBL document CHEMBL1126123, “Reversible inhibitors of the gastric (H+/K+)-ATPase. 3. 3-substituted-4-(phenylamino)quinolines” (J Med Chem, 1992).

For test [1], the target named is T1, Potassium-transporting ATPase subunit beta (Rattus norvegicus) (UniProt P18598).
T1 sequence (whole entry): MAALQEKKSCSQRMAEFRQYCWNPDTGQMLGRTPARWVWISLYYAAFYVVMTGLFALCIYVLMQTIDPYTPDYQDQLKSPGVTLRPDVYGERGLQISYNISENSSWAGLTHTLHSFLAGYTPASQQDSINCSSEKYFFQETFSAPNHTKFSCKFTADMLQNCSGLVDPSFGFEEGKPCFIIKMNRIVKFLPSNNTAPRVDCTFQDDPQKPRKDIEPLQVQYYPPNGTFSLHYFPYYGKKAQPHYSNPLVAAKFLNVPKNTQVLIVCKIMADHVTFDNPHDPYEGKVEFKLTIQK
The experiment in a line: Inhibition of pentagastrin stimulated gastric acid secretion in anesthetized rat upon intravenous administration. Type of test: functional, organism-based. The settings on record: Stomach. In short, it runs like this: (§1)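 Anesthetized rat with lumen-perfused stomach; acid secretion induced by pentagastrin; compound given intravenously.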

Test [2] has as its target T2, Potassium-transporting ATPase (Sus scrofa, UniProt P19156). Kind of test: […] inhibit the activity of K+ stimulated gastric ATPase. The class given is tissue-based, Stomach. The method, boiled down: (§2)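 Initial screen of K+-stimulated ATPase activity in a lyophilized gastric vesicle preparation at pH 7, in vitro.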
Test [3] has as its target T2, Potassium-transporting ATPase. Kind of test: (§3) […] inhibit the activity of gastric H+/K+ ATPase. The class given is tissue-based, Stomach. In short, it runs like this: as §2
For test [4], the system named is Rattus norvegicus. Kind of test: inhibition pentagastrin stimulated gastric acid secretion in anesthetized rat when compound (10 umol/kg) administered intravenously. Type of test: functional, Stomach.
Test [5] addresses Potassium-transporting ATPase (Rattus norvegicus) (UniProt P09626+P18598). The experiment in a line: Inhibition of pentagastrin stimulated gastric acid secretion in anesthetized rat at 10 umol/kg upon intravenous administration. The class given is functional, organism-based. The settings on record: Stomach.
Test [6] relates to Canis familiaris. The experiment in a line: Inhibition of histamine stimulated gastric acid secretion was tested in heidenhain pouch dog at 1 umol/kg upon intravenous administration. The class given is functional. Conditions: Canis lupus familiaris, Stomach.
The test system of test [7] is Canis familiaris. Kind of test: Inhibition of histamine stimulated gastric acid secretion was tested in heidenhain pouch dog upon intravenous administration. Type of test: functional. Conditions: Canis lupus familiaris, Stomach.
In test [8] the test system is Canis familiaris. The experiment in a line: Inhibition of histamine stimulated gastric acid secretion was tested in heidenhain pouch dog upon oral administration. Type of test: functional. Conditions: Canis lupus familiaris, Stomach.
Test [9] addresses T3, Potassium-transporting ATPase (Sus scrofa) (UniProt P18434+P19156). The experiment in a line: […] inhibit the activity of K+ stimulated gastric ATPase at 100 uM. The class given is tissue-based. Conditions: Stomach.
In test [10] the test system is Canis familiaris. Kind of test: Inhibition of histamine stimulated gastric acid secretion was tested in heidenhain pouch dog at 4 uM/kg upon oral administration. Type of test: functional, Canis lupus familiaris, Stomach.
Test [11] deals with Rattus norvegicus. The experiment in a line: Compound was evaluated for inhibition pentagastrin stimulated gastric acid secretion in anesthetized rat when administered intravenously. Type of test: functional. The settings on record: Stomach, iv. In short, it runs like this: as §1
For test [12], the target named is T3, Potassium-transporting ATPase (Sus scrofa). The test is described as §3. Type of test: tissue-based. The settings on record: Stomach. The method, boiled down: as §2

T2 sequence (P18434 whole entry): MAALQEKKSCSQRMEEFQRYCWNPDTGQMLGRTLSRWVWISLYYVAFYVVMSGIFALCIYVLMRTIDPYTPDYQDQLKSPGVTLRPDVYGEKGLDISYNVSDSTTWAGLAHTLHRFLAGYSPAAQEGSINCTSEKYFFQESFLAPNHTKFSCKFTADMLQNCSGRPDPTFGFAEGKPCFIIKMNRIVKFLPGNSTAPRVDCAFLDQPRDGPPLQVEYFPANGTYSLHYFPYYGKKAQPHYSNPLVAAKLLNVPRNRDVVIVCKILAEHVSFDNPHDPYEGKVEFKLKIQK
T2 sequence (P19156 whole entry): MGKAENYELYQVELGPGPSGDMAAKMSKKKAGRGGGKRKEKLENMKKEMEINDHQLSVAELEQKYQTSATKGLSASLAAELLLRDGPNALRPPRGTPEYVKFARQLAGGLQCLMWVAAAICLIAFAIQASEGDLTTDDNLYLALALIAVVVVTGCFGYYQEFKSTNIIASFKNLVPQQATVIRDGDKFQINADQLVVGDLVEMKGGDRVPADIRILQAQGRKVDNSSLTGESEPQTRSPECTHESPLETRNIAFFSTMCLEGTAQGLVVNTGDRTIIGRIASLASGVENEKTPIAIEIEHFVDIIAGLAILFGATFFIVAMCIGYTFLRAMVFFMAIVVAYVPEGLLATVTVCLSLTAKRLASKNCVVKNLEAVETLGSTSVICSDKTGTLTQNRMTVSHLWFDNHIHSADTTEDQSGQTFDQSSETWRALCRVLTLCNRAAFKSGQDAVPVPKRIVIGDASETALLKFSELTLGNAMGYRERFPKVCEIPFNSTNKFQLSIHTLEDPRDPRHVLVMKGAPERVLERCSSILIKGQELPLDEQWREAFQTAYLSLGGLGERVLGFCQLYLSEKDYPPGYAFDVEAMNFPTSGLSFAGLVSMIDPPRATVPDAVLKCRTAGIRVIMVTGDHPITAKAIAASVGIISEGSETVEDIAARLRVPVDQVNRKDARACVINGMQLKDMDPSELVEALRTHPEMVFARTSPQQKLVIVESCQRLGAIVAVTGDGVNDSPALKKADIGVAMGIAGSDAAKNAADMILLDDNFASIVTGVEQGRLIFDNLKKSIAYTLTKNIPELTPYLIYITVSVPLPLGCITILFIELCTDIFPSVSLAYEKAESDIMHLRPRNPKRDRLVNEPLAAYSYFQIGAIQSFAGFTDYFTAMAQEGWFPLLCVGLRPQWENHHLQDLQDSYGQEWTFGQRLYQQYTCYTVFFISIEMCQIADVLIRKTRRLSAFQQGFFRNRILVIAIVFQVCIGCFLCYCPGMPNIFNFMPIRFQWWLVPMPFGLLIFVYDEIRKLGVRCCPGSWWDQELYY

On to `COCC(=O)c1cnc2c(OC)cccc2c1Nc1ccccc1C`, for which the ED50 (commonly the midpoint of the dose-response relation) in test [1] was 12.2 µmol/kg. Also, in test [2], the IC50 (commonly the concentration at which inhibition is half-maximal) is 12.1 µM.
As to `CCOC(=O)c1cnc2c(OC)cccc2c1Nc1ccccc1.Cl`, the IC50 in [3] was 3.54 µM. Also, the Inhibition – broadly, the share of the control response that was lost under treatment – in the test with Rattus norvegicus [4] amounted to 38%.
For the compound `CCNC(=O)c1cnc2c(OC)cccc2c1Nc1ccccc1C`, the inhibition (usually the drop in the measured response relative to a control, in per cent) in [5] is 58%. In test [2], this compound gave an IC50 of 2.94 µM.
The matching figures for `COc1cccc2c(Nc3ccccc3C)c(C(=O)OCCN(C)C)cnc12`: 19% and 44 µM.
The matching figures for `Cc1ccccc1Nc1c(N)cnc2ccccc12`: 27% and 30.6 µM.
In turn, `CO/N=C(\C)c1cnc2c(OC)cccc2c1Nc1ccccc1C` gave a half-maximal inhibitory concentration (IC50) in test [2] of 20.5 µM.
In test [5], `COc1cccc2c(Nc3ccccc3C)c(C(=O)NCc3ccccc3)cnc12` displayed an inhibition of 13%. In [2], this compound gave an IC50 of 49 µM.
On the same counts, the results for `CCCCNC(=O)c1cnc2c(OC)cccc2c1Nc1ccccc1C` are 30% and 65 µM.
`COc1cccc2c(Nc3ccccc3C)c(C(C)=O)cnc12` gave an ED50 in test [1] of 13.2 µmol/kg. The compound also displayed an IC50 in test [2] of 4.8 µM. Besides, the inhibition in vivo (as a rule, the change of the read-out against control, counted positive when it falls) at 1 µmol/kg with Canis familiaris [6] amounted to 11%.
For `CN/C(=N\CCSCc1nc[nH]c1C)NC#N` [CIMETIDINE], the ED50 with Canis familiaris [7] came out at 1.7 µmol/kg; in the test with Canis familiaris [8], 8.5 µmol/kg.
`C=CCNC(=O)c1cnc2c(OC)cccc2c1Nc1ccccc1C`: the inhibition in test [5] was determined as 38%. This compound registered an IC50 in test [2] of 3.45 µM.
The matching figures for `CCCC(=O)c1cnc2c(OC)cccc2c1Nc1ccccc1`: 34% and 4 µM.
The matching figures for `COc1cccc2c(Nc3ccccc3C)c(C(=O)C3CCCCC3)cnc12`: 42% and 3.8 µM.
`CCCCCC(=O)c1cnc2c(OC)cccc2c1Nc1ccccc1C` displayed an ED50 in [1] of 10.7 µmol/kg. The compound further showed a concentration for half-maximal inhibition (IC50) in [2] of 2.77 µM.
As for `Cc1ccccc1Nc1ccnc2ccccc12`, the inhibition in test [5] is 16%. Also, the midpoint of inhibition in test [2], the IC50, lay at 1.43 µM.
The matching figures for `CCCc1cnc2c(OC)cccc2c1Nc1ccccc1C`: 34% and 8.63 µM.
For `COc1cccc2c(Nc3ccccc3C)ccnc12`, the ED50 in test [1] was found to be 12.7 µmol/kg. Moreover, inhibition in test [2] was half-maximal at 0.1 µM (IC50).
Take `CNC(=O)c1cnc2c(OC)cccc2c1Nc1ccccc1C`: in [3], the IC50 was 6.73 µM. The same compound registered an Inhibition with Rattus norvegicus [4] of 28%.
As to `COc1cccc2c(Nc3ccccc3C)c(C(=O)NC(C)(C)CO)cnc12`, the inhibition in test [9] was 26%; in [5], 13%.
`Cc1ccccc1Nc1c([N+](=O)[O-])cnc2ccccc12` returned an inhibition in [5] of 30%.
Compound `Cc1ccccc1Nc1c(Br)cnc2ccccc12` registered an inhibition in [5] of 31%. This compound also yielded a half-inhibitory concentration (IC50) in [2] of 14.1 µM.
As to `CCOC(=O)c1cnc2c(OC)cccc2c1Nc1ccccc1C.Cl`, the Inhibition in the test with Canis familiaris [10] was 11.1%. The median effective dose (ED50) came out at 0.49 µmol/kg in the test with Canis familiaris [7] and 8.23 µmol/kg with Rattus norvegicus [11].
For the compound `COc1cccc2c(Nc3ccccc3C)c(C(=O)c3ccccc3)cnc12`, the IC50 in test [2] was 16.1 µM. In other words, the double-digit micromolar range.
On to `CCC(=O)c1cnc2c(OC)cccc2c1Nc1ccccc1C`, for which the Inhibition in the test on Canis familiaris [10] stood at 92.3%. The same compound registered an ED50 in test [1] of 1.39 µmol/kg. In test [2], this compound had a half-maximal inhibitory concentration (IC50) of 0.4 µM. Further, in the test on Canis familiaris [6], the inhibition in vivo at 1 µmol/kg was determined as 80.9%.
In [3], `COc1cccc2c(Nc3ccccc3C)c(CO)cnc12` displayed a half-inhibitory concentration (IC50) of 11.6 µM. Besides, the Inhibition with Rattus norvegicus [4] is on record as 5%.
Compound `COc1cccc2c(Nc3ccccc3C)c(C)cnc12` yielded an inhibition in test [5] of 12.5%. This compound returned a half-maximal inhibitory concentration (IC50) in [2] of 6.1 µM.
For `CCC[S+]([O-])c1cnc2ccccc2c1Nc1ccccc1C` (stereo not given), the values for the inhibition in test [9] and in [5] were 19% and 21%, respectively.
Take `COc1cccc2c(Nc3ccccc3C)c(C(=O)C(C)C)cnc12`: the Inhibition in the test on Canis familiaris [10] is reported as 44.6%. Moreover, in [1], it took a dose of 1.92 µmol/kg to reach the 50% effect level (ED50). In addition, the IC50 in [2] is 1.09 µM. In addition, the inhibition in vivo at 1 µmol/kg in the test on Canis familiaris [6] turned out to be 75%.
In the case of `COc1cccc2c(Nc3ccccc3C)c(C(N)=O)cnc12`, the concentration for half-maximal inhibition (IC50) in test [3] was 15.3 µM.
In test [5], `CCCNC(=O)c1cnc2c(OC)cccc2c1Nc1ccccc1C` registered an inhibition of 40%. The same compound displayed a half-inhibitory concentration (IC50) in test [2] of 22 µM.
With `CCOC(=O)c1cnc2ccccc2c1Nc1ccccc1C`, the inhibition in [5] was 49%. The compound also registered an IC50 in [2] of 0.6 µM.
Compound `COc1cccc2c(Nc3ccccc3C)c(C(=O)C3CCCC3)cnc12` had an Inhibition in the test on Canis familiaris [10] of 55.7%. The compound further displayed an inhibition in test [5] of 56%. The same compound returned an IC50 in [2] of 1.7 µM.
As to `CCOC(=O)c1cnc2c(OC)cccc2c1N(C)c1ccccc1`, in test [2], inhibition was half-maximal at 89 µM (IC50). In other words, the double-digit micromolar range.
With `COc1cccc2c(Nc3ccccc3C)c(C(=O)C3CCC3)cnc12`, the inhibition in test [5] turned out to be 47%. Besides, the 50% inhibitory concentration (IC50) in test [2] amounted to 1.2 µM.
The compound `CCCSc1cnc2ccccc2c1Nc1ccccc1C` came in with an inhibition in test [5] of 11%. In test [2], the IC50 was 5.14 µM.
For `CCCC(=O)c1cnc2c(OC)cccc2c1Nc1ccccc1C`, the ED50 with Canis familiaris [7] is 0.26 µmol/kg; in the test on Canis familiaris [8], 1.6 µmol/kg; in test [1] it was 2.62 µmol/kg. Also, it took 1.05 µM to reach half-maximal inhibition in test [2] (IC50).
Consider `CCC(CC)C(=O)c1cnc2c(OC)cccc2c1Nc1ccccc1C`, for which, in test [5], the inhibition was 55%. In addition, the IC50 in test [2] is 1.8 µM.
In the case of `CCCC(O)c1cnc2c(OC)cccc2c1Nc1ccccc1C` (stereo not given), the concentration for half-maximal inhibition (IC50) in test [2] came out at 55 µM.
On the same count and under the same terms, under `COc1cccc2c(Nc3ccccc3C)c(C(C)O)cnc12` (stereo not given) stands 24 µM.
With `COc1cccc2c(Nc3ccccc3C)c(C(=O)O)cnc12`, the inhibition in test [12] is 30%.
In the case of `CCCC(=O)c1cnc2ccccc2c1Nc1ccccc1C`, the ED50 in test [1] is 5.45 µmol/kg. The compound also registered an IC50 in [2] of 0.97 µM. In addition, the inhibition in vivo at 1 µmol/kg in the test with Canis familiaris [6] is 45.4%.
For the compound `COc1cccc2c(Nc3ccccc3C)c(C(=O)N3CCCC3)cnc12`, the results for the inhibition in test [9] and in [5] were 20% and 15%, respectively.
Consider `CCOC(=O)c1cnc2c(OC)cccc2c1Oc1ccccc1C`, for which the inhibition in test [9] is 13%.
Turning to `COc1cccc2c(Nc3ccccc3C)c(C(=O)C(C)(C)C)cnc12`, the Inhibition in the test with Canis familiaris [10] came out at 11.3%. Also, the inhibition in [5] came to 63%. In test [2], this compound gave a half-inhibitory concentration (IC50) of 2.6 µM.
